Experimental data from the M2OR odorant receptor database.

How the values were obtained:
Details in all cases: stereoisomer not certain
[1] = molecular target: T1, OR51E1 (Homo sapiens) (UniProt Q8TCB6)
T1 sequence (whole entry): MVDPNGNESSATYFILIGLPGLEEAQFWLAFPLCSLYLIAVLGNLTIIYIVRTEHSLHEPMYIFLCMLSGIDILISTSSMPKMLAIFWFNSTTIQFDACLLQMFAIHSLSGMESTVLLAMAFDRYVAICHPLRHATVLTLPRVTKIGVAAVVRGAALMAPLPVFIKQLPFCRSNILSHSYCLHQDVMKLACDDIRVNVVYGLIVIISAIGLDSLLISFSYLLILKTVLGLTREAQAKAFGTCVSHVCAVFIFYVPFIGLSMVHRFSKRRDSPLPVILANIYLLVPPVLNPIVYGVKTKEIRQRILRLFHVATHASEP
How it was run: (§1)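 Whether a receptor–molecule pair is responsive (active) rests on the original authors' judgment that its measured signal was statistically different from baseline. Pairs without that judgment are non-responsive (inactive). Sources used varied assay methods, commonly transient luciferase assays in mammalian cell lines.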

[2] = molecular target: T2, OR51E2 (Homo sapiens) (UniProt Q9H255)
T2 sequence (whole entry): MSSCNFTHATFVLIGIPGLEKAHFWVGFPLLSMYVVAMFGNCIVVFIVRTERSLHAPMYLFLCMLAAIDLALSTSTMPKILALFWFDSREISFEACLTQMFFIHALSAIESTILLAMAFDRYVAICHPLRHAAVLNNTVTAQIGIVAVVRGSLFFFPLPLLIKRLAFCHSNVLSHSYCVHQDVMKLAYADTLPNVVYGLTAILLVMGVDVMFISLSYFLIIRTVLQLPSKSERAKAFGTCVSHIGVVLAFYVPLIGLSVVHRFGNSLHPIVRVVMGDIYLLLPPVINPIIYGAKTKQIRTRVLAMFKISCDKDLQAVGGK
How it was run: as §1

[3] = molecular target: OR51A4 (Homo sapiens) (UniProt Q8NGJ6)
Sequence of OR51A4 (Homo sapiens) (Q8NGJ6 whole entry): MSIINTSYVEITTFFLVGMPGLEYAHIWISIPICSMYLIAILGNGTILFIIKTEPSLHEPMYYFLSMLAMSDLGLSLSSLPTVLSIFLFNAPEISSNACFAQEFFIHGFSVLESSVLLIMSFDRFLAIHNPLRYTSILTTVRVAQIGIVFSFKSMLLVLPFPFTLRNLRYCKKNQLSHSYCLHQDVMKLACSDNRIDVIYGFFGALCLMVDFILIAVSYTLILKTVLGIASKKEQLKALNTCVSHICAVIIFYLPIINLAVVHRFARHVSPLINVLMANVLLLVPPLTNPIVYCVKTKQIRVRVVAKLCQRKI
How it was run: as §1

[4] = molecular target: OR51A7 (Homo sapiens) (UniProt Q8NH64)
Sequence of OR51A7 (Homo sapiens) (Q8NH64 whole entry): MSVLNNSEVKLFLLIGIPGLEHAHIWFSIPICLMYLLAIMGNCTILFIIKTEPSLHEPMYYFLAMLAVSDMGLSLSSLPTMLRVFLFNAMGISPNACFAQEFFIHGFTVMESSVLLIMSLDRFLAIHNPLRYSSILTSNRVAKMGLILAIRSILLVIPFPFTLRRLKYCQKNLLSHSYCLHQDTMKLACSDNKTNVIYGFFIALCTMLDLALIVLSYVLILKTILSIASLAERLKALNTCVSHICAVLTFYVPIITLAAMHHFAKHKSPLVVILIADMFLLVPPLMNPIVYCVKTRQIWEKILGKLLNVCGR
How it was run: as §1

[5] = molecular target: OR51B2 (Homo sapiens) (UniProt Q9Y5P1)
Sequence of OR51B2 (Homo sapiens) (Q9Y5P1 whole entry): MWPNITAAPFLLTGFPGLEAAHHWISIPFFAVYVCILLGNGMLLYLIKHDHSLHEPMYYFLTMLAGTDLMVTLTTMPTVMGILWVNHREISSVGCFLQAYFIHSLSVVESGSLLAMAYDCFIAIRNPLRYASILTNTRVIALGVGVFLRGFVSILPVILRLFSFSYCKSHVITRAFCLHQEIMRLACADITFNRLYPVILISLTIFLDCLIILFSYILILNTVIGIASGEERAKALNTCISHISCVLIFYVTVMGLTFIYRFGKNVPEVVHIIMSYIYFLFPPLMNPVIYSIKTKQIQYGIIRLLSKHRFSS
How it was run: as §1

[6] = molecular target: OR51B4 (Homo sapiens) (UniProt Q9Y5P0)
Sequence of OR51B4 (Homo sapiens) (Q9Y5P0 whole entry): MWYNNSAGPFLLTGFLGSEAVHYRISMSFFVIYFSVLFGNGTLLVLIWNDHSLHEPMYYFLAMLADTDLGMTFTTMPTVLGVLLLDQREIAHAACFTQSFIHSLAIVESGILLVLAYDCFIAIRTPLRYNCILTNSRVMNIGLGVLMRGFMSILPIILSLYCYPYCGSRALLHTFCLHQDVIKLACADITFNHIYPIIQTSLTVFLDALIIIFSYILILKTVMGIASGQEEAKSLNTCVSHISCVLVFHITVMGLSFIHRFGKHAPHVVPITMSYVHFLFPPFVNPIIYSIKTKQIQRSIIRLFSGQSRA
How it was run: as §1

[7] = molecular target: T3, OR51B5 (Homo sapiens) (UniProt Q9H339)
T3 sequence (whole entry): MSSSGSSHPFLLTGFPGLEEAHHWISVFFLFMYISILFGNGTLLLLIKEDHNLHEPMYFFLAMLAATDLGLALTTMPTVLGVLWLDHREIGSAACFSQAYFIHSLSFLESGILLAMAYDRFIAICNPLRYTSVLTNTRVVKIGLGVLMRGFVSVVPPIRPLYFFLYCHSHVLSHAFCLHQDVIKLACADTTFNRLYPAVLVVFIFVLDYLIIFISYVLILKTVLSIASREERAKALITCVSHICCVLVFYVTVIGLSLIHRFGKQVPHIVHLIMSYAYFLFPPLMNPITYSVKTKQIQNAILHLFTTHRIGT
How it was run: as §1

[8] = molecular target: OR51B6 (Homo sapiens) (UniProt Q9H340)
Sequence of OR51B6 (Homo sapiens) (Q9H340 whole entry): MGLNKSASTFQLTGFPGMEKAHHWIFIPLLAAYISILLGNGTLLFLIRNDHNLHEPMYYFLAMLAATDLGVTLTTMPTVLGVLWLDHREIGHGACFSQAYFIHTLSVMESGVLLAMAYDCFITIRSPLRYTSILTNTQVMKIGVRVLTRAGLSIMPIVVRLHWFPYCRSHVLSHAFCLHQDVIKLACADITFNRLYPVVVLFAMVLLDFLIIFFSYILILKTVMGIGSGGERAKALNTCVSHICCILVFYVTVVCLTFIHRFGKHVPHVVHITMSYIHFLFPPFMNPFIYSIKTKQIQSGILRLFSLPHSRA
How it was run: as §1

[9] = molecular target: OR51D1 (Homo sapiens) (UniProt Q8NGF3)
Sequence of OR51D1 (Homo sapiens) (Q8NGF3 whole entry): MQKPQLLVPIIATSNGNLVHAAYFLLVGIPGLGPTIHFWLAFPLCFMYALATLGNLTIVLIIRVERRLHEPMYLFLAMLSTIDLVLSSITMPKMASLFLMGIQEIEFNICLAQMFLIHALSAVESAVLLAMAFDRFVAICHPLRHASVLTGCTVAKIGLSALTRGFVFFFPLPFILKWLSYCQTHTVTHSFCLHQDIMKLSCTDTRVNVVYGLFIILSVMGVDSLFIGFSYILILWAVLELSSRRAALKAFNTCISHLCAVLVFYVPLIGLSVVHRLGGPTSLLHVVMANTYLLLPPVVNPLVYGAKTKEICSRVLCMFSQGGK
How it was run: as §1

[10] = molecular target: OR51E1 (Homo sapiens) (UniProt Q8TCB6); remark: listed apart in the source
How it was run: as §1
Target sequence in this assay (Q8TCB6 whole entry): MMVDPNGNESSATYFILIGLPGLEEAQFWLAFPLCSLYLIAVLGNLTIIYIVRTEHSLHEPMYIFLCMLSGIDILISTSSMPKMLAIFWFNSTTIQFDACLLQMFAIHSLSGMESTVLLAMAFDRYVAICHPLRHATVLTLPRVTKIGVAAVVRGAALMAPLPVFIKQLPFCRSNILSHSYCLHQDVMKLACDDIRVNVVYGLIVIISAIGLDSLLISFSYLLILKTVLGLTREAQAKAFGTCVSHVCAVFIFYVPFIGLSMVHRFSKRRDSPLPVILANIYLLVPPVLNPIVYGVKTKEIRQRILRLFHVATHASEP

Measured: odorant receptor agonist call;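 note: active if original authors judged signal statistically different from baseline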

C=CCc1ccccc1
inactive: [1] | [2]

C=CCOC(=O)Cc1ccccc1
inactive: [3] | [4] | [5] | [6] | [7] | [8] | [9] | [10] | [1] | [2]

CCC1CCC(=O)O1 (stereo unspecified)
inactive: [1] | [2]

COc1ccc(C=O)cc1
inactive: [7]

Cc1c([N+](=O)[O-])c(C)c([N+](=O)[O-])c(C(C)(C)C)c1[N+](=O)[O-]
inactive: [3] | [4] | [5] | [6] | [7] | [8] | [9] | [2]

O=c1cc(O)c2ccccc2o1
inactive: [1] | [2]

Cc1cccc(C)c1
inactive: [7]
